Test results taken from ChEMBL document CHEMBL4145570, “Structures and Biological Evaluation of Monoterpenoid Glycosides from the Roots of Paeonia lactiflora” (J Nat Prod, 2018).
The source made the active and inactive calls. The rule behind the calls is not given here.

What was measured:
RAW264.7 [1] = test: Antiinflammatory activity in mouse RAW264.7 cells assessed as inhibition of LPS-induced NO production at 40 uM relative to control; assay type: functional
RAW264.7 [2] = test: Antiinflammatory activity in mouse RAW264.7 cells assessed as inhibition of LPS-induced NO production at 60 uM relative to control; assay type: functional
RAW264.7 [3] = test: Antiinflammatory activity in mouse RAW264.7 cells assessed as inhibition of LPS-induced NO production at 20 uM relative to control; assay type: functional
RAW264.7 [4] = test: Cytotoxicity against mouse RAW264.7 cells up to 100 uM; assay type: cell-based
Summary of the method: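 Viability assessed in LPS-stimulated RAW264.7 macrophages during the NO-production assay, at concentrations up to 100 μM.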

RAW264.7 [5] = test: Antiinflammatory activity in mouse RAW264.7 cells assessed as inhibition of LPS-induced NO production; assay type: functional, cell-based
Summary of the method: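 NO release measured in LPS-stimulated RAW264.7 macrophages alongside an unstimulated control group; IC50 derived; dexamethasone as positive control.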

HCT-8 = test: Cytotoxicity against human HCT8 cells assessed as decrease in cell viability at 10 uM after 24 hrs by MTT assay; assay type: functional, cell-based
HepG2 = test: Protection against acetaminophen-induced cell injury in human HepG2 cells at 10 uM after 24 hrs by MTT assay; assay type: functional, cell-based
[6] = biological target: T1, Tyrosine-protein phosphatase non-receptor type 1 (Homo sapiens) (UniProt P18031); test: Inhibition of PTP1B (unknown origin) at 10 uM
T1 sequence (whole entry): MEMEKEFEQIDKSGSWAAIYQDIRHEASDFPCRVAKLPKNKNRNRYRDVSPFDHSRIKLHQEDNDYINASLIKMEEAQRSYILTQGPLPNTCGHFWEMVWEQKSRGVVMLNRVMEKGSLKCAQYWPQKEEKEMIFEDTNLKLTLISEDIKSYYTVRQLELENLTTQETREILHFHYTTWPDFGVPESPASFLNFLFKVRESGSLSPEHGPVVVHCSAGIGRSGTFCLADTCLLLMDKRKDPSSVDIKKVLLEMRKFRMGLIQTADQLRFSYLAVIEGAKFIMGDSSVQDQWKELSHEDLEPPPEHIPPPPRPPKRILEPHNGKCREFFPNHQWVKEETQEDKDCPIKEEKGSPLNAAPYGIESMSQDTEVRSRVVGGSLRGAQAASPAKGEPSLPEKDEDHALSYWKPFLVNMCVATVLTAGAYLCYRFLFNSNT

BGC-823 = test: Cytotoxicity against human BGC823 cells assessed as decrease in cell viability at 10 uM after 24 hrs by MTT assay; assay type: functional, cell-based
Bel-7402 = test: Cytotoxicity against human Bel7402 cells assessed as decrease in cell viability at 10 uM after 24 hrs by MTT assay; assay type: functional, cell-based
Peritoneal macrophage = test: Inhibition of LPS-induced TNFalpha secretion in C57BL6J mouse peritoneal macrophages at 10 uM after 24 hrs; assay type: functional, cell-based
RAW264.7 [7] = test: Antiinflammatory activity in mouse RAW264.7 cells assessed as inhibition of LPS-induced NO production at 10 uM relative to control; assay type: functional
RAW264.7 [8] = test: Antiinflammatory activity in mouse RAW264.7 cells assessed as inhibition of LPS-induced NO production at 80 uM relative to control; assay type: functional
A2780 = test: Cytotoxicity against human A2780 cells assessed as decrease in cell viability at 10 uM after 24 hrs by MTT assay; assay type: functional, cell-based
A549 = test: Cytotoxicity against human A549 cells assessed as decrease in cell viability at 10 uM after 24 hrs by MTT assay; assay type: functional, cell-based

| SMILES | inhibition at 40 µM (RAW264.7 [1]) | inhibition at 60 µM (RAW264.7 [2]) | inhibition at 20 µM (RAW264.7 [3]) | Activity (RAW264.7 [4]) | IC50 (RAW264.7 [5]) | Activity (HCT-8) | Activity (HepG2) | inhibition [6] | Activity (BGC-823) | Activity (Bel-7402) | inhibition (Peritoneal macrophage) | inhibition at 10 µM (RAW264.7 [7]) | inhibition at 80 µM (RAW264.7 [8]) | Activity (A2780) | Activity (A549) |
| --- | --- | --- | --- | --- | --- | --- | --- | --- | --- | --- | --- | --- | --- | --- | --- |
| C[C@]1(C(=O)OC[C@H]2O[C@@H](O[C@]34CC5C3(COC(=O)c3ccccc3)[C@H]3O[C@]5(O)C[C@]4(C)O3)[C@H](O)[C@@H](O)[C@@H]2O)[C@@H]2CC[C@H](CO)[C@H]1C2 | 25.8% | 29.3% | 22.8% | Non-Toxic | > 100 µM | inactive | inactive | inactive | inactive | inactive | inactive | 16.5% | 44.6% | inactive | inactive |
| C[C@]12CC(=O)[C@H]3C[C@@]1(O[C@@H]1O[C@H](CO)[C@@H](O)[C@H](O)[C@H]1O)O[C@@H](O2)[C@H]3COC(=O)c1ccccc1 | 34.9% | 49.9% | 29.6% | Non-Toxic | 60.1 µM | inactive | inactive | inactive | inactive | inactive | inactive | 28% | 61% | inactive | inactive |
| CC1(C)[C@@H]2C[C@H]1[C@@H](O)C[C@@H]2C(=O)OC[C@H]1O[C@@H](O[C@]23CC4C2(COC(=O)c2ccccc2)[C@H]2O[C@]4(O)C[C@]3(C)O2)[C@H](O)[C@@H](O)[C@@H]1O | 27.5% | 38.7% | 23.3% | Non-Toxic | > 100 µM | inactive | inactive | inactive | inactive | inactive | inactive | 8.58% | 40.8% | inactive | inactive |
| C[C@]1(C(=O)OC[C@H]2O[C@@H](O[C@]34CC5C3(COC(=O)c3ccccc3)[C@H]3O[C@]5(O)C[C@]4(C)O3)[C@H](O)[C@@H](O)[C@@H]2O)[C@@H]2CC[C@@H](CO)[C@H]1C2 | 22.1% | 39.5% | 20.9% | Non-Toxic | > 100 µM | inactive | inactive | inactive | inactive | inactive | inactive | 19.7% | 40.7% | inactive | inactive |
| CC1=CC(=O)[C@H]2C[C@@]1(O[C@@H]1O[C@H](CO)[C@@H](O)[C@H](O)[C@H]1O)C2(C)COC(=O)c1ccccc1 (stereo partly specified) | 26% | 45.9% | 19.3% | Non-Toxic | 64.8 µM | inactive | inactive | inactive | inactive | inactive | inactive | 25.7% | 61.7% | inactive | inactive |
| CC(C)c1ccc(CO[C@@H]2O[C@H](CO[C@@H]3O[C@@H](C)[C@H](O)[C@@H](O)[C@H]3O)[C@@H](O)[C@H](O)[C@H]2O)cc1 | 31.1% | 38.7% | 23.6% | Non-Toxic | 97.5 µM | inactive | inactive | inactive | inactive | inactive | inactive | 22.2% | 52.4% | inactive | inactive |
| CC12C(=O)O[C@@]3(C)C[C@@H](O)[C@H]1C[C@]23O[C@@H]1O[C@H](COC(=O)c2ccccc2)[C@@H](O)[C@H](O)[C@H]1O | 28.2% | 34.8% | 24.4% | Non-Toxic | > 100 µM | inactive | inactive | inactive | inactive | inactive | inactive | 19.1% | 39.4% | inactive | inactive |
| C[C@@H]1C[C@H]2[C@@H]3CCC4=CC(=O)C=C[C@]4(C)[C@@]3(F)[C@@H](O)C[C@]2(C)[C@@]1(O)C(=O)CO [DEXAMETHASONE] |  |  |  |  | 8.3 µM |  |  |  |  |  |  |  |  |  |  |
| CC1=CC(=O)[C@H]2C[C@]1(O[C@@H]1O[C@H](COC(=O)c3ccccc3)[C@@H](O)[C@H](O)[C@H]1O)C2(C)CO (stereo partly specified) | 18.3% | 31.9% | 16.2% | Non-Toxic | > 100 µM | inactive | inactive | inactive | inactive | inactive | inactive | 12.8% | 45% | inactive | inactive |
| CC(C)=CCC/C(C)=C/C(=O)O[C@@H]1O[C@H](CO[C@@H]2O[C@@H](C)[C@H](O)[C@@H](O)[C@H]2O)[C@@H](O)[C@H](O)[C@H]1O | 29.2% | 33.4% | 21.4% | Non-Toxic | > 100 µM | inactive | inactive | inactive | inactive | inactive | inactive | 21.4% | 41% | inactive | inactive |
